The whole screen tested about 27,000 compounds, of which about 250 (0.93%) were called active.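 How the source made its calls: active means mutant luminescence inhibited past about 50% while wild type luminescence and mutant growth stay under set limits (limit read from the data); inconclusive means mutant versus wild type luminescence inhibition gap past a set limit; inactive means the rest.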 Only a selection was taken, and actives are over-represented in it overall.
assay: GCN4-lacZ reporter reduction in eIF2B-epsilon mutant yeast, primary screen, S. cerevisiae, eIF2B-epsilon R284H, Beta-Glo luminescence (AID 688); details: growth inhibition: measured here: mutant yeast growth, toxicity, concentration not given here; inhibition: stronger effect = higher value, screened at 25 µM (by protocol)
Outline: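 Material: yeast eIF2B-epsilon R284H mutant carrying GCN4–beta-galactosidase fusion. Medium: YPD yeast growth medium. Incubation: 16 h growth with compound at 30 °C, 90 min Beta-Glo step. Signal: Beta-Glo luminescence plus absorbance at 595 nm. Evaluation: % inhibition of reporter signal and growth versus controls. Doses: 25 µM single dose.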

Row | SMILES | growth inhibition [%] | inhibition
1 | O=C(Nc1ccc(S(=O)(=O)N2CCCC2)cc1Cl)C1=COCCO1 | -13.8 | 17.1% (inactive)
2 | C/C(=N\NS(=O)(=O)c1ccc(Br)cc1)c1cccs1 | 2.78 | 11% (inactive)
3 | Cc1ccc(-c2nnn(CC(=O)N(CCO)C(C(=O)NC(C)(C)C)c3ccncc3)n2)cc1 (centres undefined) | 14.8 | 23.7% (inactive)
4 | Cc1nc(NC(=O)CN(C)S(=O)(=O)c2ccc(Cl)cc2)sc1C | 5 | -24.3% (inactive)
5 | Cc1ccc(S(=O)(=O)NCC(C)NS(C)(=O)=O)cc1 (centres undefined) | 1.47 | -24.4% (inactive)
6 | Cn1c(Cc2cccc3ccccc23)nnc1SCC(=O)N1CCN(c2cccc(Cl)c2)CC1 | 2.78 | 15.8% (inactive)
7 | CCCC(C)C(=O)Nc1ccc(NC(C)=O)cc1 (centres undefined) | 2.78 | 11.4% (inactive)
8 | Nn1c(Cc2cccc3ccccc23)nnc1SCC(=O)N1CC(=O)Nc2ccccc21 | 7.35 | 9.26% (inactive)
9 | CCOC(=O)CSc1nccc(N(C)C)c1C#N | 12 | 24.8% (inactive)
10 | CCn1c(=O)cc(O)c2ccccc21 | 11.1 | 2.94% (inactive)
11 | COc1ccc(C2=NO[C@@H]3C(=O)N(Cc4ccccc4)C(=O)[C@H]23)cc1OC | 14.3 | 7.78% (inactive)
12 | COc1ccc(CNCCCO)cc1OC | 8.33 | -1.06% (inactive)
13 | CCC(C(=O)NC1CCCC1)N(C(=O)c1snc(C(N)=O)c1N)c1ccc2c(c1)OCCO2 (centres undefined) | -13.6 | 52.4% (active)
14 | CNC(=S)N1N=C(c2ccccc2)CC1c1ccc(Br)cc1 (centres undefined) | -12.5 | 17.7% (inactive)
15 | O=C(Nc1nncs1)c1cccc(S(=O)(=O)N2CCCCC2)c1 | -27.3 | -2.85% (inactive)
16 | Cc1sc2nc(SCC(N)=O)n(C)c(=O)c2c1C | 6.45 | 20.9% (inactive)
17 | CCn1nnc(NC(=O)c2cc(Cl)c(OC)c(Cl)c2)n1 | 18.5 | 17.4% (inactive)

Row | SMILES | growth inhibition [%] | inhibition
18 | O=C(NCc1ccc(Cl)c(Cl)c1)c1cccnc1 | -25 | 24.4% (inactive)
19 | C=CCNC(=O)CCCC(=O)NCC=C | -4.76 | -58.7% (inactive)
20 | CCOc1ccccc1NC(=O)C1CCCN(C(=O)Nc2ccccc2)C1 (centres undefined) | -12.5 | 25.3% (inactive)
21 | CCCCNC(=O)C1CCCNC1=O (centres undefined) | 26.5 | 22.2% (inactive)
22 | CC(C)COC(=O)c1ccc(NC(=O)C2C3C=CC(C3)C2C(=O)O)cc1 (centres undefined) | 20.7 | 15.8% (inactive)
23 | Cc1c(Nc2nc3ccccc3nc2NS(=O)(=O)c2cccs2)c(=O)n(-c2ccccc2)n1C | 5 | -33.1% (inactive)
24 | CCOC(=O)C1=C(CSc2nnnn2C)N(C)C(=O)NC1c1ccccc1 (centres undefined) | -2.7 | 19.9% (inactive)
25 | COCCOCCn1cnc2ccccc21 | 6.67 | 18.1% (inactive)
26 | Cc1cccc(N2C(=O)c3cccnc3C2=O)c1 | -42.9 | 27.9% (inactive)
27 | CCOC(=O)CSc1nncc2ccc(OC)c(OC)c12 | – | 50.1% (active)
28 | Cc1ccc(-n2c(SCC(=O)Nc3ccc4c(c3)OCO4)nnc2-c2ccccn2)cc1 | -2.78 | -3.69% (inactive)
29 | Cc1ccc(-n2c(SCC(=O)Nc3ccc4c(c3)OCO4)nnc2-c2ccoc2C)cc1 | – | -19.2% (inactive)
30 | CC/C(=N\O)C(C)(C)/[N+]([O-])=C/c1ccc(Br)cc1 | 5.26 | 9.15% (inactive)
31 | O=C(O)CSc1nccn1-c1cccc(Cl)c1 | -14.3 | -8.74% (inactive)
32 | CCOc1ccc(C(=O)NC(C(=O)NCc2ccccn2)C(C)C)cc1 (centres undefined) | -4.76 | -9.95% (inactive)
33 | Cc1cccc(NC(=O)/C(=C\c2ccco2)NC(=O)c2ccccc2)c1 | 10.8 | 15.4% (inactive)

From PubChem BioAssay AID688 (PCMD, 2007)
